Source: ChEMBL document CHEMBL1123418, “N-imidazolylchroman-4-ones, N-imidazolyl-1-tetralones, and their alcohols as hypolipemic agents raising high-density lipoproteins” (1986)
Values joined by “and” are separate entries in the source; they are usually repeats but may differ in a detail not shown here. Equal entries are not always repeated.

How the values were obtained:
Rattus norvegicus [1] = test: Percent increase in liver weight in rats when administered perorally; format: functional
Rattus norvegicus [2] = test: Percent change in total cholesterol concentration in serum from hypercholesterolemic rats at dose 50 mg/kg (po); format: functional
Rattus norvegicus [3] = test: Percent change in high density lipoproteins cholesterol concentration in serum from hypercholesterolemic rats at dose 50 mg/kg (po); format: functional
Method in brief: (§1)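 Rats were fed 1.5% cholesterol/0.5% cholic acid diet for 7 days, with compounds given by gavage over the last 4 days as a 0.5% Methocel suspension (0.5 mL/100 g). Rats were fasted overnight, killed on day 8 and bled under light CO₂ anesthesia. HDL was isolated by heparin-MnCl₂ precipitation (8000 rpm, 15 min, 4 °C). Total and HDL cholesterol were measured enzymatically-colorimetrically; % change vs control.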

Rattus norvegicus [4] = test: Percent change in total cholesterol concentration in serum from hypercholesterolemic rats at dose 37 mg/kg (po); format: functional
Rattus norvegicus [5] = test: Percent change in high density lipoproteins cholesterol concentration in serum from hypercholesterolemic rats at dose 37 mg/kg (po); format: functional; method in brief: as §1
Rattus norvegicus [6] = species: Rattus norvegicus; test: Compound was tested in vitro for inhibition of Cholesterol biosynthesis in rat liver slices, % inhibition of [14C]acetate incorporation in neutral lipids at 2 e10-4 concentration; format: functional
Method in brief: (§2)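 Liver slices (250 mg) from fed male rats were incubated in Krebs-Ringer bicarbonate, pH 7.4, with 4 mM [2-¹⁴C]acetate under 95% O₂-5% CO₂. Compounds were tested at a final 2 × 10⁻⁴ M, or 5 × 10⁻⁵ M for one compound. ¹⁴C incorporation into cholesterol and into petroleum-ether-soluble nonsaponifiable neutral lipids gave % inhibition; mean of four determinations.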

Rattus norvegicus [7] = species: Rattus norvegicus; test: Compound was tested in vitro for inhibition of Cholesterol biosynthesis in rat liver slices, % inhibition of [14C]-acetate incorporation in cholesterol at 2 e10-4 concentration; format: functional; method in brief: as §2
Rattus norvegicus [8] = test: Percent change in total cholesterol concentration in serum from hypercholesterolemic rats at dose 35 mg/kg (po); format: functional
Rattus norvegicus [9] = test: Percent change in high density lipoproteins cholesterol concentration in serum from hypercholesterolemic rats at dose 35 mg/kg (po); format: functional; method in brief: as §1
Rattus norvegicus [10] = test: Percent increase in liver weight in rats when a 50 mg/Kg dose was administered; format: functional
[11] = Percent change in high density lipoprotein cholesterol
Rattus norvegicus [12] = test: Percent change in triglyceride concentration in serum from normocholesterolemic rats at dose 50 mg/kg (po)
Rattus norvegicus [13] = test: Percent change in low density lipoproteins cholesterol concentration in serum from normocholesterolemic rats at dose 50 mg/kg (po)
Rattus norvegicus [14] = test: Percent change in total cholesterol concentration in serum from hypercholesterolemic rats at dose 25 mg/kg (po); format: functional; method in brief: as §1
Rattus norvegicus [15] = test: Percent change in high density lipoproteins cholesterol concentration in serum from hypercholesterolemic rats at dose 25 mg/kg (po); format: functional; method in brief: as §1
Rattus norvegicus [16] = test: Percent change in total cholesterol concentration in serum from hypercholesterolemic rats at dose 45 mg/kg (po); format: functional
Rattus norvegicus [17] = test: Percent change in high density lipoproteins cholesterol concentration in serum from hypercholesterolemic rats at dose 45 mg/kg (po); format: functional; method in brief: as §1

Structure (SMILES) | Change (Rattus norvegicus [1]) [%] | Change (Rattus norvegicus [2]) [%] | Change (Rattus norvegicus [3]) [%] | other results
CC1Oc2cc(O)ccc2C(=O)C1n1ccnc1 (stereo unspecified) | 3 | -22 | 2 | –
O=C1c2cc(O)cc(Br)c2OCC1n1ccnc1 (stereo unspecified) | -1 | 2 | 1 | –
O=C1c2ccccc2CCC1n1cccn1 (stereo unspecified) | 9 | 52 | -3 | –
O=C1c2cc([N+](=O)[O-])ccc2CCC1n1ccnc1 (stereo unspecified) | 5 | -16 | 23 | –
CN(C)c1ccc2c(c1)C(=O)C(n1ccnc1)CC2 (stereo unspecified) | 11 | – | – | Change (Rattus norvegicus [4]): -37%; Change (Rattus norvegicus [5]): 69%; Inhibition (Rattus norvegicus [6]): 0%; Inhibition (Rattus norvegicus [7]): 55%
O=C1c2ccccc2OCC1n1ccnc1 (stereo unspecified) | 16 | 34 | 4 | –
CCCc1cc2c(cc1OC)OC(C)C(n1ccnc1)C2=O (stereo unspecified) | 24 | – | – | Change (Rattus norvegicus [8]): -57%; Change (Rattus norvegicus [9]): 152%
O=C1c2cc(Cl)ccc2OCC1n1cccn1 (stereo unspecified) | 6 | 35 | 13 | –
COc1ccc2c(c1)C(O)C(n1ccnc1)CC2 (stereo unspecified) | 21 | -24 | 88 | –
OC1c2cc(Cl)ccc2OCC1n1ccnc1 (stereo in doubt; 40) | 24 | – | – | Change (Rattus norvegicus [10]): 24%; Change (Rattus norvegicus [2]; 50 mg/kg): -42% and -19%; Inhibition (Rattus norvegicus [6]): 0%; Inhibition (Rattus norvegicus [7]): 0%; Percent change in HDL cholesterol [11]: 123; Change (Rattus norvegicus [12]): -36%; Change (Rattus norvegicus [13]): -50%
O=C1c2cc(Br)cc(Br)c2OCC1n1ccnc1 (stereo unspecified) | 29 | -68 | 171 | –
CC1Oc2c(Br)cc(C(=O)O)cc2C(=O)C1n1ccnc1 (stereo unspecified) | 4 | -23 | -11 | –
CCCc1cc2c(cc1O)OC(C)C(n1ccnc1)C2=O (stereo unspecified) | 8 | – | – | Change (Rattus norvegicus [14]): -15%; Change (Rattus norvegicus [15]): 28%
CC(C)(C)c1cc2c(cc1O)OCC(n1ccnc1)C2=O (stereo unspecified) | 11 | -55 | 97 | –
O=C1c2ccccc2CCC1n1ccnc1 (stereo unspecified) | 13 | -34 | 94 | –
COc1ccc2c(c1)OCC(n1ccnc1)C2=O (stereo unspecified) | 3 | 11 | -1 | –
Cc1ccc2c(c1)C(=O)C(n1ccnc1)CO2 (stereo unspecified) | – | 7 | 32 | –
O=C(O)c1ccc2c(c1)C(=O)C(n1ccnc1)CC2 (stereo unspecified) | -3 | – | – | Change (Rattus norvegicus [16]): -5%; Change (Rattus norvegicus [17]): -9%
CCCCCCCCOC1c2cc(Cl)ccc2OCC1n1ccnc1 (stereo unspecified) | – | 42 | 18 | –
O=C1c2cc(Br)ccc2OCC1n1ccnc1 (stereo unspecified) | 23 | -50 | 144 | –
O=C1c2ccccc2OC(c2ccccc2)C1n1ccnc1 (stereo unspecified) | 5 | 27 | -3 | –
COc1cc(Br)c2c(c1)C(=O)C(n1ccnc1)CO2 (stereo unspecified) | 6 | 14 | 64 | –
